Assay results published in ChEMBL document CHEMBL5370673 (ACS Med Chem Lett, 2023).
The source made the active and inactive calls. The rule behind the calls is not given here.

Assays:
[1] = test system: Schistosoma mansoni; experiment: Antischistosomal activity against Schistosoma mansoni assessed as maximal effect at <= 320 uM; assay type: functional, organism-based
[2] = test system: Schistosoma mansoni; experiment: Antischistosomal activity against Schistosoma mansoni infected in CF1/W74 mouse assessed as reduction in parasitic flatworms viability at 500 mg/kg administered for 5 days relative to control; assay type: functional
[3] = test system: Rodentolepis nana; experiment: Anti-cestodal activity against Hymenolepis nana infected in CF1/W74 mouse assessed as reduction in parasitic flatworms at 25 mg/kg relative to control; assay type: functional; design: scale not given: the % may be the effect or the level left
[4] = Activation of Schistosoma mansoni in TRPM binding site of PZQ expressed in HEK293 cells assessed as effect in cytosolic Ca2+ level measured for 250 sec by […] NW staining based FLIPR assay; assay type: cell-based
[5] = Activation of Echinococcus granulosus in TRPM binding site of PZQ expressed in HEK293 cells assessed as effect in cytosolic Ca2+ level measured for 250 sec by […] NW staining based FLIPR assay; assay type: cell-based
[6] = Activation of Mesocestoides corti in TRPM binding site of PZQ expressed in HEK293 cells assessed as effect in cytosolic Ca2+ level measured for 250 sec by […] NW staining based FLIPR assay; assay type: cell-based
Outline: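 HEK293 cells transiently transfected with the individual TRPMPZQ ortholog (S. mansoni, E. granulosus or M. corti). Cytosolic Ca2+ change read by fluorescence reporter (FLIPR) across increasing analog concentrations. Untransfected HEK293 cells serve as control.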

[7] = test system: Rodentolepis nana; experiment: Anti-cestodal activity against Hymenolepis nana infected in CF1/W74 mouse assessed as reduction in parasitic flatworms at 500 mg/kg relative to control; assay type: functional; design: scale not given: the % may be the effect or the level left
[8] = test system: Echinococcus multilocularis; experiment: Induction of morphological changes in Echinococcus multilocularis MB17 protoscoleces assessed as increase in contraction at 100 uM by cestode motility assay; assay type: functional, organism-based
[9] = test system: Echinococcus multilocularis; experiment: Anthelmintic activity against Echinococcus multilocularis MB17 protoscoleces assessed as reduction in motility at 0.001 to 100 uM measured after 0.5 hrs by live cell imaging analysis; assay type: functional, organism-based; details: dose 0.001-100 µM
Outline: (§1)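 E. multilocularis protoscoleces incubated ex vivo across a concentration range. Motility scored at 0.5, 12 and 24 h and expressed as % of DMSO vehicle control (mean ± SEM). IC50 taken from concentration–response curves at each time point.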

[10] = test system: Schistosoma mansoni; experiment: Antischistosomal activity against Schistosoma mansoni assessed as maximal effect at <= 3.2 uM; assay type: functional, organism-based
[11] = test system: Schistosoma mansoni; experiment: Antischistosomal activity against Schistosoma mansoni infected in CF1/W74 mouse assessed as reduction in parasitic flatworms viability at 50 mg/kg administered for 5 days relative to control; assay type: functional; details: time 5 day
[12] = test system: Echinococcus multilocularis; experiment: Anthelmintic activity against Echinococcus multilocularis MB17 protoscoleces assessed as increase in contraction at 1 uM by live cell imaging analysis; assay type: functional, organism-based
[13] = test system: Echinococcus multilocularis; experiment: Anthelmintic activity against Echinococcus multilocularis MB17 protoscoleces assessed as reduction in motility measured after 24 hrs by live cell imaging analysis; assay type: functional, organism-based; outline: as §1
[14] = Selectivity ratio of EC50 for activation of Schistosoma mansoni in TRPM binding site of PZQ expressed in HEK293 cells to EC50 for activation of Echinococcus granulosus in TRPM binding site of PZQ expressed in HEK293 cells; assay type: cell-based
[15] = Selectivity ratio of EC50 for activation of Schistosoma mansoni in TRPM binding site of PZQ expressed in HEK293 cells to EC50 for activation of Mesocestoides corti in TRPM binding site of PZQ expressed in HEK293 cells; assay type: cell-based
[16] = test system: Echinococcus multilocularis; experiment: Anthelmintic activity against Echinococcus multilocularis MB17 protoscoleces assessed as increase in contraction at 30 uM by live cell imaging analysis; assay type: functional, organism-based
[17] = Echinococcus granulosus, HEK293, read-out: EC50
[18] = Mesocestoides corti, HEK293, read-out: EC50

EC50 ([4]; hek293) | EC50 [5, 17] [nM] | EC50 [6, 18] [nM] | SMILES | Activity [1] | Activity ([2]; time 5 day) [%] | Activity [3] [%] | Activity [7] [%] | other results
Not Active | 2300 | 5300 | O=C(c1cccnc1)N1CC(=O)N2CCc3ccccc3C2C1 (racemic) | Active | <90 | 100 | – | –
Not Active | 22000 | 16000 | O=C(c1cccnc1)N1CC(=O)N2CCc3ccccc3[C@H]2C1 | inactive | – | – | 100 | Activity ([2]; time 5.0 day): inactive; Activity [8]: Active; Activity [9]: Active
Not Active | 53000 | 65000 | O=C(C1CC1)N1CC(=O)N2CCc3ccccc3C2C1 (centres undefined) | inactive | <90 | – | 100 | –
Not Active | > 100000 | > 100000 | CNc1ccc(C(=O)N2CC(=O)N3CCc4ccccc4C3C2)cc1 (centres undefined) | inactive | 100 | 100 | – | –
Not Active | – | – | O=C(c1ccc([N+](=O)[O-])cc1)N1CC(=O)N2CCc3ccccc3C2C1 (centres undefined) | inactive | <90 | – | 100 | EC50 ([5]; hek293): Not Active; EC50 ([6]; hek293): Not Active
Not Active | – | – | CN(C)c1ccc(C(=O)N2CC(=O)N3CCc4ccccc4C3C2)cc1 (centres undefined) | inactive | 100 | 100 | – | EC50 ([5]; hek293): Not Active; EC50 ([6]; hek293): Not Active
– | 960 | 800 | Nc1ccc(C(=O)N2CC(=O)N3CCc4ccccc4C3C2)cc1 (centres undefined) | Active | 100 | 100 | – | Ratio EC50 [14]: 8; Ratio EC50 [15]: 8
Not Active | > 100000 | > 100000 | N[C@H]1CC[C@@H](C(=O)N2CC(=O)N3CCc4ccccc4C3C2)CC1 (some centres undefined) | inactive | – | – | <90 | Activity ([2]; time 5.0 day): inactive
– | 1400 | 980 | O=C(c1cccnc1)N1CC(=O)N2CCc3ccccc3[C@@H]2C1 | inactive | 100 | 100 | – | EC50 ([4]; Schistosoma mansoni, HEK293, read-out: EC50): > 100000 nM; Activity [16]: Active; Activity [9]: Active

SMILES | EC50 ([4]; hek293) | EC50 [5, 17] [nM] | EC50 [6, 18] [nM] | Activity [1] | Activity ([2]; time 5 day) [%] | Activity [3] [%] | Activity [7] [%] | other results
O=C(C1CCCCC1)N1CC(=O)N2CCc3ccccc3C2C1 (racemic) [PRAZIQUANTEL] | – | – | 120 | – | – | 100 | – | Activity [10]: Active; Activity [11]: 100%; Activity [12]: Active; Activity [13]: Active; Activity [9]: Active
O=C(C1CCCCC1)N1CC(=O)N2CCc3ccccc3[C@@H]2C1 [PRAZIQUANTEL, (R)-] | – | – | 80 | – | – | 100 | – | Activity [10]: Active; Activity [11]: 100%
O=C(C1CCCCC1)N1CC(=O)N2CCc3ccccc3[C@H]2C1 | – | – | 1230 | Active | >90 | – | 100 | –
